Measured values collected from several papers.
Compare with care: the assays were run in different laboratories.
Target: Calcium-dependent protein kinase 1 (CDPK1, Plasmodium falciparum, UniProt P62344)

Nc1ncnc2occ(-c3ccc(NC(=O)Nc4cc(C(F)(F)F)ccc4F)cc3)c12
remaining signal (cell-free assay; inhibitor; 20 µM): 1.2%

Cc1nn(C)cc1-c1nc2c(N3CCN(Cc4ccc(Cl)cc4)CC3)c(Cl)cnc2[nH]1
remaining binding (binding; competition with immobilised ligand; 1 µM): 100%

FC(F)(F)Oc1cccc(-c2cnc3ccc(-c4ccncc4)nn23)c1
remaining binding (binding; competition with immobilised ligand; 5 µM): 4.5%

O=C(Nc1c[nH]nc1C(=O)NC1CCNCC1)c1cc(F)cc(F)c1
remaining binding (binding; competition with immobilised ligand; 1 µM): 89%

Nc1ncc2c(n1)-c1c([nH]c3ccc(C#CC4CC4)cc13)CCCC2
remaining binding (binding; competition with immobilised ligand; 1 µM): 79%

O=C(NCC1CCOCC1)c1n[nH]cc1NC(=O)c1c(F)cccc1F
remaining binding (binding; competition with immobilised ligand; 1 µM): 83%

COc1ccnn2ncc(-c3ccnc(N(C)C)n3)c12
remaining binding (binding; 1 µM): 81%

Cc1ccc(C(=O)Nc2ccc(CN3CCN(C)CC3)c(C(F)(F)F)c2)cc1C#Cc1cnc2cccnn12
remaining activity (enzyme activity; inhibitor; 23.5 nM): 16%

CNC(=O)[C@@H]1CC[C@@H](n2c(-c3ccc4cnccc4c3)nc3ccc(C(=O)NCc4cccc(C(N)=O)c4)cc32)C1
remaining binding (binding; competition with immobilised ligand; 1 µM): 99%

C[C@@H]1CCN(c2nccc(-c3cnn4ncccc34)n2)C1
remaining binding (binding; 1 µM): 85%

C=CC(=O)N1CCC(C(=O)NCC(=O)N2CCN(c3nc(-c4cnc(N)nc4C(F)F)nc(N4CCOCC4)n3)CC2)CC1
remaining binding (binding; competition with immobilised ligand; 1 µM): 81%

N[C@@H]1CCN(c2nccc(-c3cnn4ncccc34)n2)C1
remaining binding (binding; 1 µM): 91%

c1cncc(-c2cccc(Nc3nccc(NC4CCCCC4)n3)c2)c1
remaining binding (binding; competition with immobilised ligand; 10 µM): 24%

COc1cnc(Nc2cccc(S(N)(=O)=O)c2)nc1N1CCN(c2ccccc2)CC1
remaining binding (binding; competition with immobilised ligand; 1 µM): 86%

CCN1CCN(Cc2ccc(C(=O)Nc3ccc(C)c(Oc4ccc5c(c4)CC(=O)N5)c3)cc2C(F)(F)F)CC1
remaining binding (binding; competition with immobilised ligand; 1 µM): 68%
